Measurements from ChEMBL document CHEMBL1157693, “Microwave assisted synthesis and antimicrobial activity of 2-quinoxalinone-3-hydrazone derivatives” (2010).
In brackets after ≈: the same amount, converted by molar mass. Activity calls are given as the source filed them. No cut-off for these calls is given here.

Key:
Format in all cases: functional
[1] = system: Staphylococcus aureus; assay: Antibacterial activity against Staphylococcus aureus NCIB 8588 after 24 hrs by agar well diffusion method; note: test concentration or dose not given here
Summary of the method: (§1)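 Agar well diffusion. Clinical isolates were first checked for viability, then grown in nutrient broth for 8 h at 37 °C. About 0.2 ml of broth culture was mixed into 18 ml molten diagnostic sensitivity test agar cooled to 45 °C and poured into plates. Compounds in DMSO went into bored wells, with streptomycin as reference. Plates stood 1 h for diffusion, then were incubated upright at 37 °C for 24 h. Clear inhibition zones were read in mm.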

[2] = system: Escherichia coli; assay: Antibacterial activity against Escherichia coli NCIB 86 after 24 hrs by agar well diffusion method; summary of the method: as §1; note: test concentration or dose not given here
[3] = system: Pseudomonas fluorescens; assay: Antibacterial activity against Pseudomonas fluorescens NCIB 3756 after 24 hrs by agar well diffusion method; summary of the method: as §1; note: test concentration or dose not given here
[4] = system: Klebsiella pneumoniae; assay: Antibacterial activity against Klebsiella pneumoniae NCIB 418 after 24 hrs by agar well diffusion method; summary of the method: as §1; note: test concentration or dose not given here
[5] = system: Bacillus subtilis; assay: Antibacterial activity against Bacillus subtilis NCIB 3610 after 24 hrs by agar well diffusion method; summary of the method: as §1; note: test concentration or dose not given here
[6] = system: Bacillus cereus; assay: Antibacterial activity against Bacillus cereus NCIB 6349 after 24 hrs by agar well diffusion method; summary of the method: as §1; note: test concentration or dose not given here
[7] = system: Shigella dysenteriae; assay: Antibacterial activity against Shigella dysenteriae after 24 hrs by agar well diffusion method
[8] = system: Pseudomonas aeruginosa; assay: Antibacterial activity against Pseudomonas aeruginosa NCIB 950 after 24 hrs by agar well diffusion method; summary of the method: as §1; note: test concentration or dose not given here
[9] = system: Candida albicans; assay: Antifungal activity against Candida albicans after 3 days by agar well diffusion method
[10] = system: Bacillus anthracis; assay: Antibacterial activity against Bacillus anthracis after 72 hrs
[11] = system: Geobacillus stearothermophilus; assay: Antibacterial activity against Bacillus stearothermophilus NCIB 8222 after 72 hrs; settings: NCIB 8222, 72 h
Summary of the method: (§2)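 MIC by the Russell and Furr method, run on selected Gram-positive and Gram-negative strains. Once the agar had set and its surface had dried, nutrient agar plates were streaked with overnight broth cultures. They were incubated at 37 °C for up to 72 h and scored for presence or absence of growth.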

[12] = system: Bacillus subtilis; assay: Antibacterial activity against Bacillus subtilis NCIB 3610 after 72 hrs; settings: NCIB 3610, 72 h; summary of the method: as §2
[13] = system: Bacillus cereus; assay: Antibacterial activity against Bacillus cereus NCIB 6349 after 72 hrs; summary of the method: as §2
[14] = system: Staphylococcus aureus; assay: Antibacterial activity against Staphylococcus aureus NCIB 8588 after 72 hrs; settings: NCIB 8588, 72 h; summary of the method: as §2
[15] = system: Escherichia coli; assay: Antibacterial activity against Escherichia coli NCIB 86 after 72 hrs; settings: NCIB 86, 72 h; summary of the method: as §2
[16] = system: Klebsiella pneumoniae; assay: Antibacterial activity against Klebsiella pneumoniae NCIB 418 after 72 hrs; settings: NCIB 418, 72 h; summary of the method: as §2
[17] = system: Shigella dysenteriae; assay: Antibacterial activity against Shigella dysenteriae after 72 hrs
Summary of the method: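 MIC by agar dilution: compound-containing nutrient agar was set and surface-dried, then streaked with overnight broth culture of the clinical isolate. Incubated at 37 °C for up to 72 h and scored for presence or absence of growth. Streptomycin was the reference.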

[18] = system: Bacillus anthracis; assay: Antibacterial activity against Bacillus anthracis after 24 hrs by agar well diffusion method
[19] = system: Geobacillus stearothermophilus; assay: Antibacterial activity against Bacillus stearothermophilus NCIB 8222 after 24 hrs by agar well diffusion method; summary of the method: as §1; note: test concentration or dose not given here

| SMILES | inhibition zone (IZ) [1] | inhibition zone (IZ) [2] | inhibition zone (IZ) [3] | inhibition zone (IZ) [4] | inhibition zone (IZ) [5] | inhibition zone (IZ) [6] | inhibition zone (IZ) [7] | inhibition zone (IZ) [8] | inhibition zone (IZ) [9] | MIC [10] | MIC [11] | MIC [12] | MIC ([13]; NCIB 6349, 72 h) | MIC [14] | MIC [15] | MIC [16] | MIC [17] | inhibition zone (IZ) [18] | inhibition zone (IZ) [19] | MIC [13] |
| --- | --- | --- | --- | --- | --- | --- | --- | --- | --- | --- | --- | --- | --- | --- | --- | --- | --- | --- | --- | --- |
| Cc1ccc2c(c1)/C(=N/Nc1nc3ccccc3[nH]c1=O)C(=O)N2 | 19 mm | 14 mm | 0 mm | 17 mm | 15 mm | 10 mm | 14 mm | 0 mm | 30 mm | inactive | 62.5 µg/mL (≈ 196 µM) | 31.3 µg/mL (≈ 98 µM) | 62.5 µg/mL (≈ 196 µM) | 15.6 µg/mL (≈ 48.9 µM) | 31.3 µg/mL (≈ 98 µM) | 15.6 µg/mL (≈ 48.9 µM) | 31.3 µg/mL (≈ 98 µM) | 0 mm | 13 mm |  |
| C/C(=N\Nc1nc2ccccc2[nH]c1=O)c1cc2cc(C)ccc2oc1=O | 19 mm | 15 mm | 0 mm | 19 mm | 16 mm | 25 mm | 12 mm | 10 mm | 10 mm | 62.5 µg/mL (≈ 173 µM) | 31.3 µg/mL (≈ 86.9 µM) | 31.3 µg/mL (≈ 86.9 µM) | 7.8 µg/mL (≈ 21.6 µM) | 15.6 µg/mL (≈ 43.3 µM) | 62.5 µg/mL (≈ 173 µM) | 31.3 µg/mL (≈ 86.9 µM) | 62.5 µg/mL (≈ 173 µM) | 14 mm | 15 mm |  |
| O=c1[nH]c2ccccc2nc1NN=C1c2ccccc2Cc2ccccc21 | 14 mm | 20 mm | 0 mm | 21 mm | 12 mm | 25 mm | 0 mm | 15 mm | 9 mm | 31.3 µg/mL (≈ 88.8 µM) | 15.6 µg/mL (≈ 44.3 µM) | 31.3 µg/mL (≈ 88.8 µM) | 7.8 µg/mL (≈ 22.1 µM) | 15.6 µg/mL (≈ 44.3 µM) | 15.6 µg/mL (≈ 44.3 µM) | 7.8 µg/mL (≈ 22.1 µM) | inactive | 14 mm | 18 mm |  |
| O=C1Nc2ccccc2/C1=N/Nc1nc2ccccc2[nH]c1=O | 19 mm | 10 mm | 0 mm | 12 mm | 14 mm | 0 mm | 0 mm | 17 mm | 20 mm | 125 µg/mL (≈ 409 µM) | 62.5 µg/mL (≈ 205 µM) | 62.5 µg/mL (≈ 205 µM) |  | 31.3 µg/mL (≈ 103 µM) | 125 µg/mL (≈ 409 µM) | 62.5 µg/mL (≈ 205 µM) | 15.6 µg/mL (≈ 51.1 µM) | 11 mm | 13 mm | inactive |
| C/C(=N\Nc1nc2ccccc2[nH]c1=O)c1cc2cc(Cl)ccc2oc1=O | 32 mm | 30 mm | 10 mm | 32 mm | 33 mm | 30 mm | 19 mm | 14 mm | 14 mm | 7.8 µg/mL (≈ 20.5 µM) | 7.8 µg/mL (≈ 20.5 µM) | 7.8 µg/mL (≈ 20.5 µM) | 7.8 µg/mL (≈ 20.5 µM) | 15.6 µg/mL (≈ 41 µM) | 7.8 µg/mL (≈ 20.5 µM) | 7.8 µg/mL (≈ 20.5 µM) | 15.6 µg/mL (≈ 41 µM) | 25 mm | 30 mm |  |
| O=c1[nH]c2ccccc2nc1N/N=C1\CCCCC1Br (configuration not stated) | 13 mm | 13 mm | 0 mm | 12 mm | 20 mm | 28 mm | 15 mm | 0 mm | 19 mm | 15.6 µg/mL (≈ 46.5 µM) | 31.3 µg/mL (≈ 93.4 µM) | 7.8 µg/mL (≈ 23.3 µM) | 7.8 µg/mL (≈ 23.3 µM) | 31.3 µg/mL (≈ 93.4 µM) | 31.3 µg/mL (≈ 93.4 µM) | 31.3 µg/mL (≈ 93.4 µM) | 15.6 µg/mL (≈ 46.5 µM) | 19 mm | 13 mm |  |
| CCC(CC)=NNc1nc2ccccc2[nH]c1=O | 10 mm | 15 mm | 0 mm | 15 mm | 20 mm | 28 mm | 0 mm | 0 mm | 18 mm | inactive | 7.8 µg/mL (≈ 31.9 µM) | 31.3 µg/mL (≈ 128 µM) | 7.8 µg/mL (≈ 31.9 µM) | 62.5 µg/mL (≈ 256 µM) | 31.3 µg/mL (≈ 128 µM) | 31.3 µg/mL (≈ 128 µM) | inactive | 0 mm | 25 mm |  |
| O=c1[nH]c2ccccc2nc1NN=C1CCCCC1 | 19 mm | 11 mm | 12 mm | 17 mm | 16 mm | 25 mm | 10 mm | 0 mm | 21 mm | inactive | 31.3 µg/mL (≈ 122 µM) | 31.3 µg/mL (≈ 122 µM) | 15.6 µg/mL (≈ 60.9 µM) | 15.6 µg/mL (≈ 60.9 µM) | 62.5 µg/mL (≈ 244 µM) | 15.6 µg/mL (≈ 60.9 µM) | 125 µg/mL (≈ 488 µM) | 0 mm | 15 mm |  |
